PMC2692962 (Journal of molecular biology, 2009)

Assays:
[1] = biological target: T1, NS3h_1b(con1) HCV helicase (Hepatitis C virus genotype 1b, UniProt Q9WMX2); assay: ATP hydrolysis assay; assay type: biochemical; details: for ATP hydrolysis in the presence of RNA: 0.1 mg/ml poly(U), 15 nM NS3h; for ATP hydrolysis in the presence of RNA / ATP hydrolysis in the absence of RNA: 2 mM ATP, 37 °C; for ATP hydrolyzed for each 25 bp duplex separated: MBHA conditions, 25 nM NS3h, 1.25 mM metal; for ATP hydrolyzed for each 25 bp duplex separated / rate of ATP hydrolysis: 1 mM ATP; for rate of ATP hydrolysis: in MBHA, 25 nM NS3h_1b(con1), 1.25 mM metal chloride, triplicate; for ATP hydrolysis in the absence of RNA: no nucleic acid, 100 nM NS3h, versus rate without added metal; for ATP hydrolyzed in the time needed to separate a single base pair: steady state unwinding versus ATP hydrolysis, only divalent cation present
T1 sequence (Q9WMX2 1192-1657): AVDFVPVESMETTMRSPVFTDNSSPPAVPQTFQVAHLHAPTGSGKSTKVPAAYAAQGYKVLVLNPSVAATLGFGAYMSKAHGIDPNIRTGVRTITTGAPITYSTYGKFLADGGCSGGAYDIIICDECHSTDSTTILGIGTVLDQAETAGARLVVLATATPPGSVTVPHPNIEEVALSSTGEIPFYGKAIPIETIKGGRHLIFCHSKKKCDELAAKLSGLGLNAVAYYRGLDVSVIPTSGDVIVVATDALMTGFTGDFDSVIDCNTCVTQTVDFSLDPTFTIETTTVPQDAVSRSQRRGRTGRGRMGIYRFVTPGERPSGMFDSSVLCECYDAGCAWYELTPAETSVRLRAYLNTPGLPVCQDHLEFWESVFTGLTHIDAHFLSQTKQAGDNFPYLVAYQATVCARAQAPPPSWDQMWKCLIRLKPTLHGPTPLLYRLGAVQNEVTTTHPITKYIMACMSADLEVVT

[2] = biological target: T1, NS3h_1b(con1) HCV helicase; assay: mantADP; assay type: binding; details: FRET, metal replacing Mg^2+
[3] = biological target: T1, NS3h_1b(con1) HCV helicase; assay: Molecular beacon based helicase assay; assay type: biochemical; details: for ability of divalent metal to support DNA unwinding: metal replacing Mg^2+; for DNA unwinding rate, times faster than ATP: 0.5 mM NTP, 2 mM MgCl2, 25 nM NS3h, 22 °C; for Vmax, Michaelis-Menten / Km: data at or below 1 mM NTP; for Vmax, substrate inhibition model: global fit to equation (2); for Km: read-out: Km, Michaelis-Menten; for unwinding rate, % of that seen with ATP: 0.5 mM NTP analog, 2 mM MgCl2, initial rates
[4] = biological target: T1, NS3h_1b(con1) HCV helicase; assay: Single-turnover MBHA; assay type: biochemical; details: for Afast / kfast / Aslow / kslow: 0.5 mM NTP
Method in brief: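 Enzyme (50 nM NS3h) and 10 nM 17 bp Cy5 beacon DNA substrate in 50 mM MOPS pH 6.5 with 4 mM MgCl2 were rapidly mixed 1:1 with 1.0 mM NTP plus 2 μM dT20 trap. Fluorescence gave substrate remaining, corrected against a substrate-free blank and pre-NTP signal. Product (5 nM minus remaining) was fit to a two-phase first-order equation. Three independent reactions were run.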

full-length NS3 = details: ref Wardell et al.; cited from earlier work
HCV helicase [5] = details: ref Kyono et al.; cited from earlier work
HCV helicase [6] = details: ref Locatelli et al.; cited from earlier work
[7] = 17 base pairs substrate, two-phase fit

Structure (SMILES): Nc1ncnc2c1ncn2C1OC(COP(=O)([O-])OP(=O)([O-])OP(=O)([O-])[O-])C(O)C1O.[Mn+2] (stereo not shown) [Mn(ATP)^2−]
- hydrolysis by the open form, times slower than Mg(ATP)^2− ([1]; enzyme not bound to RNA): at least 100 times

Structure (SMILES): [Cl][Mn][Cl] [Mn^2+, MnCl2]
- formation of enzyme-metal-NTP complex [2]: formed an enzyme-metal-NTP complex
- ATP hydrolysis in the presence of RNA [1]: supported hydrolysis
- ATP hydrolyzed for each 25 bp duplex separated [1]: about 75 ATP
- rate of ATP hydrolysis [1]: 605 ± 4 nM/min
- ATP hydrolysis in the absence of RNA [1]: inhibited the rate of hydrolysis
- ATP hydrolyzed in the time needed to separate a single base pair [1]: 3 ATP
- MBHA substrate unwound, times faster than with Mg^2+ ([3]; 25 nM NS3h_1b(con1), 1 mM ATP, 1.25 mM MgCl2 or MnCl2): about 14 times
- ability of divalent metal to support DNA unwinding ([3]; data not shown): could fuel unwinding

Structure (SMILES): Nc1ncnc2c1ncn2[C@@H]1O[C@H](COP(=O)(O)OP(=O)(O)OP(=O)(O)O)C[C@H]1O [3′-dATP]
- DNA unwinding rate, times faster than ATP [3]: 3 fold

Structure (SMILES): Cc1cn([C@H]2C[C@H](O)[C@@H](COP(=O)(O)OP(=O)(O)OP(=O)(O)O)O2)c(=O)[nH]c1=O [dTTP]
- DNA unwinding rate, times faster than ATP [3]: about 3 fold
- Vmax, Michaelis-Menten ([3]; 0.25 mM free Mg^2+): 5.3 nM/min
- Vmax, substrate inhibition model ([3]; 0.25 mM free Mg^2+): 50 nM/min
- Km ([3]; 0.25 mM free Mg^2+): 300 µM
- Afast ([4]; 17 base pairs substrate): 3.4 ± 0.4 nM
- kfast ([4]; 17 base pairs substrate): 9.1 ± 0.4 min⁻¹
- Aslow [4, 7]: 0.48 ± 0.03 nM
- kslow [4, 7]: 0.28 ± 0.06 min⁻¹
- Afast ([4]; 30 base pairs substrate): 2.6 ± 0.03 nM
- Aslow ([4]; 30 base pairs substrate): 0.66 ± 0.02 nM
- kfast ([4]; 30 base pairs substrate): 4.8 ± 0.3 min⁻¹
- kslow ([4]; 30 base pairs substrate): 0.50 ± 0.02 min⁻¹

Structure (SMILES): [Cl-].[Cl-].[Mg+2] [Mg^2+, MgCl2]
- ATP hydrolysis in the presence of RNA [1]: supported hydrolysis
- ATP hydrolyzed for each 25 bp duplex separated [1]: about 1,000 ATP
- rate of ATP hydrolysis [1]: 629 ± 5.4 nM/min
- ATP hydrolysis in the absence of RNA [1]: enhanced hydrolysis
- ATP hydrolyzed in the time needed to separate a single base pair [1]: about 40 ATP

Structure (SMILES): Nc1ncnc2c1ncn2[C@H]1CC[C@@H](CO[P@@](=O)(O)O[P@](=O)(O)OP(=O)(O)O)O1 [2′,3′-ddATP]
- DNA unwinding rate, times faster than ATP [3]: 2.7 fold

Structure (SMILES): [N-]=[N+]=NC1C(O)C(COP(=O)(O)OP(=O)(O)OP(=O)(O)O)OC1n1cnc2c(N)ncnc21 (stereo not shown) [2′-azido-ATP]
- unwinding rate, % of that seen with ATP [3]: 61%

Structure (SMILES): [Co+2] [Co^2+]
- ATP hydrolysis in the presence of RNA [1]: supported hydrolysis
- ATP hydrolysis in the absence of RNA [1]: inhibited the rate of hydrolysis
- ability of divalent metal to support DNA unwinding ([3]; data not shown): did not support

Structure (SMILES): CO[C@@H]1[C@H](O)[C@@H](COP(=O)(O)OP(=O)(O)OP(=O)(O)O)O[C@H]1n1cnc2c(N)ncnc21 [2′-O-methyl-ATP]
- unwinding rate, % of that seen with ATP [3]: 34%

Structure (SMILES): Nc1ncnc2c1ncn2[C@@H]1O[C@H](COP(=O)(O)OP(=O)(O)OP(=O)(O)O)[C@@H](O)[C@@H]1O [2′-ara-ATP]
- unwinding rate, % of that seen with ATP [3]: practically the same unwinding rates as ATP

Structure (SMILES): Nc1ncnc2c1ncn2[C@H]1C[C@H](O)[C@@H](COP(=O)(O)OP(=O)(O)OP(=O)(O)O)O1 [dATP]
- unwinding relative to that observed with ATP (full-length NS3): 60%
- use of dATP compared with ATP for unwinding (HCV helicase [5]): used equally well

Structure (SMILES): Nc1nc2c(ncn2[C@@H]2O[C@H](COP(=O)(O)OP(=O)(O)OP(=O)(O)O)[C@@H](O)[C@H]2O)c(=O)[nH]1 [GTP]
- Vmax, Michaelis-Menten ([3]; 0.25 mM free Mg^2+): 0.05 nM/min
- Kii (GTP) ([3]; equation (3), GTP as non-competitive inhibitor of ATP fueled unwinding): 0.65 mM
- Vmax, substrate inhibition model ([3]; 0.25 mM free Mg^2+): 0.41 nM/min
- Km ([3]; 0.25 mM free Mg^2+): 410 µM
- reaction amplitude, times less than in ATP fueled reactions ([4]; 17 base pair substrate): 7 times
- Afast ([4]; 17 base pairs substrate): 0.42 ± 0.03 nM
- kfast ([4]; 17 base pairs substrate): 8.3 ± 1.9 min⁻¹
- Afast ([4]; 30 base pairs substrate): 0.58 ± 0.08 nM
- Aslow ([4]; 30 base pairs substrate): 0.11 ± 0.05 nM
- kfast ([4]; 30 base pairs substrate): 0.61 ± 0.06 min⁻¹
- kslow ([4]; 30 base pairs substrate): 0.62 ± 0.08 min⁻¹

Structure (SMILES): Nc1ncnc2c1ncn2[C@@H]1O[C@H](COP(=O)([O-])OP(=O)([O-])OP(=O)(O)O)[C@@H](O)[C@H]1O.[Mg+2] [Mg(ATP)^2−]
- maximal steady state unwinding rate ([3]; 25 nM NS3h): 0.8 nM/min
- Vmax for unwinding, times faster than Mg(GTP)^2− ([3]; Michaelis-Menten fit, data up to 1 mM Mg(NTP)^2−, 0.25 mM free Mg^2+): 15 times
- kcat of unwinding ([3]; calculated from maximal steady state rate at 25 nM NS3h, assumes monomer): 0.000533 s⁻¹

Structure (SMILES): O=c1[nH]c(=O)c2ncn([C@@H]3O[C@H](COP(=O)(O)OP(=O)(O)OP(=O)(O)O)[C@@H](O)[C@H]3O)c2[nH]1 [XTP, Xanthosine triphosphate]
- unwinding rate, % of that seen with ATP [3]: 7%

Structure (SMILES): [Cl-].[Cl-].[Zn+2] [Zn^2+, ZnCl2]
- formation of enzyme-metal-NTP complex [2]: formed an enzyme-metal-NTP complex
- ATP hydrolysis in the presence of RNA [1]: supported hydrolysis
- ATP hydrolysis in the absence of RNA [1]: inhibited the rate of hydrolysis
- ability of divalent metal to support DNA unwinding ([3]; data not shown): did not support

Structure (SMILES): [Ca+2] [Ca^2+]
- ATP hydrolysis in the absence of RNA [1]: inhibited the rate of hydrolysis
- ability of divalent metal to support DNA unwinding ([3]; data not shown): did not support

Structure (SMILES): Nc1ncnc2c1ncn2[C@@H]1O[C@H](COP(=O)(O)OP(=O)(O)OP(=O)(O)O)[C@@H](O)[C@H]1F [2′-F-ATP]
- unwinding rate, % of that seen with ATP [3]: 145%

Structure (SMILES): Nc1ncnc2c1ncn2[C@@H]1O[C@H](COP(=O)(O)OP(=O)(O)OP(=O)(O)O)[C@@H](O)[C@H]1O [ATP]
- Vmax, Michaelis-Menten ([3]; 0.25 mM free Mg^2+): 0.79 nM/min
- Vmax ([3]; equation (3), ATP and GTP both present): 1.6 nM/min
- Vmax, substrate inhibition model ([3]; 0.25 mM free Mg^2+): 10 nM/min
- Ki ([3]; read-out: Ki (ATP), equation (3), ATP and GTP both present): 0.69 mM
- Km ([3]; 0.25 mM free Mg^2+): 70 µM
- unwinding, times better than dATP (HCV helicase [6]): 100 times
- Afast ([4]; 17 base pairs substrate): 3.1 ± 0.02 nM
- kfast ([4]; 17 base pairs substrate): 8.4 ± 0.1 min⁻¹
- Aslow [4, 7]: 0.70 ± 0.04 nM
- kslow [4, 7]: 0.28 ± 0.05 min⁻¹
- Afast ([4]; 30 base pairs substrate): 1.8 ± 0.03 nM
- Aslow ([4]; 30 base pairs substrate): 1.2 ± 0.03 nM
- kfast ([4]; 30 base pairs substrate): 3.1 ± 0.1 min⁻¹
- kslow ([4]; 30 base pairs substrate): 0.46 ± 0.03 min⁻¹

Structure (SMILES): [Cl-].[Na+] [NaCl]
- IC50 ([3]; read-out: IC50, inhibition of NS3h catalyzed DNA unwinding, MBHA, data not shown): 15 mM
